Compound activity deposited in PubChem by several laboratories.
TNAP inh no acc: human TNAP enzyme inhibitors, primary screen, biochemical, luminescent, no phosphate acceptor, uHTS. hit rate 0.26% among 200,000. purified TNAP, CDP-star luminescence, 30 min. Alkaline phosphatase, tissue-nonspecific isozyme (Homo sapiens), P05186. inhibition, % at 20 µM. AID 1012, 2008;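 active = tissue-nonspecific alkaline phosphatase inhibition above about 50% at 20 µM in the single-dose screen, limit read from the data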
Target sequence (P05186 whole entry, looked up): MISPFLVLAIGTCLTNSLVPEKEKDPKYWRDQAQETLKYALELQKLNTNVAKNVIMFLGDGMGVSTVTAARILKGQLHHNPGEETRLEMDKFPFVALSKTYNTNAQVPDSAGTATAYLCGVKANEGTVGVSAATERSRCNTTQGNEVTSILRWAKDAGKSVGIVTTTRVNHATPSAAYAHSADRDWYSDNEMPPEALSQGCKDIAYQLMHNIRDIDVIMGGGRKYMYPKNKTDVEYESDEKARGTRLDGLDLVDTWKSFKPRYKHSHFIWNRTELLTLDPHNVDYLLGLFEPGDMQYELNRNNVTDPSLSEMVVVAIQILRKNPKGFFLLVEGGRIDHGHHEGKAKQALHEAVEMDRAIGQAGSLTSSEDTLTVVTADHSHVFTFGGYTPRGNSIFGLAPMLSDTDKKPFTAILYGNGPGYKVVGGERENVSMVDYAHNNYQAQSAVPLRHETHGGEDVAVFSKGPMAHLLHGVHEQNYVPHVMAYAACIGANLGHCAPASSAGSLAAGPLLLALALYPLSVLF
TNAP inh hi DEA: human TNAP enzyme inhibitors, primary screen, biochemical, luminescent, high phosphate acceptor level, uHTS | inhibition, % at 20 µM | purified TNAP, CDP-star luminescence, 1 M DEA | Alkaline phosphatase, tissue-nonspecific isozyme (Homo sapiens), P05186 | hit rate 0.03% among 200,000 | AID 1135, 2008;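 active = over 50% inhibition of tissue-nonspecific alkaline phosphatase at 20 µM in the single-dose screen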
Yeast growth inh: growth inhibitors of yeast BB579 in restrictive medium, primary screen, yeast lifespan-shortening project, S. cerevisiae; hit rate 0.51% among 140,000; OD615, 48 h; inhibition, % at 10 µM; AID 804, 2007;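 active = inhibition above a set limit, 3 SD over the mean compound inhibition, cut at about 44% in these data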
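Detection: OD615 turbidity measurement; Material: Saccharomyces cerevisiae DeaD strain BB579, replicative lifespan model yeast; Timing: 48 h exposure, 30 °C; Doses: single 10 µM dose; Medium: CSMM-D restrictive synthetic medium containing dextrose (glucose); Controls: amphotericin B at 10 µg/mL as positive control.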
TNAP act hiacc: TNAP activators at high phosphate acceptor level, primary screen, biochemical, luminescence, uHTS | purified TNAP, CDP-star luminescence, 1 M DEA, 30 min; stronger effect = higher value; 0 = EDTA background, 1 = DMSO-only activity | 200,000 tested, under 10 active | activation factor at 20 µM;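 active = activation factor at least 2 at 20 µM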
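Assay system: human TNAP; Input: enzyme diluted 1/800 final; Reagent: CDP-star luminogenic substrate at 100 µM final; Timing: 30 min, room temperature; Signal: luminescence; Evaluation: TNAP activation factor scaled between EDTA and DMSO control wells.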
RAM network inh: inhibitors of the yeast RAM network, primary screen, dse1pr::URA3 reporter, 5-FOA selection. hit rate 1.8% among 190,000. S. cerevisiae dse1pr::URA3 reporter, 5-FOA growth OD615, 2 d; analog-sensitive cbk1-as2 kinase mutant strain. inhibition, % at 50 µM;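 active = inhibition above a set limit, 3 SD over mean compound inhibition, cut at about 8.4% in these data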;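 also: inhibition rescues growth on 5-FOA so higher OD means more RAM inhibition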
Yeast life ext: compounds extending yeast replicative lifespan, primary screen, S. cerevisiae, OD615 | inhibition of the nicotinamide effect, % at 10 µM | S. cerevisiae growth with nicotinamide; deaD strain in restrictive glucose medium | AID 775, 2007 | hit rate 0.68% among 130,000;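 active = inhibition above a set limit, placed 3 SD over the median of all compounds, cut at about 26% in these data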
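Material: Modified budding yeast, DeaD strain | Medium: Restrictive glucose medium | Probe or stimulus: 1.5 mM nicotinamide | Dosing: Single dose 10 µM compound, 0.25% DMSO | Times: 48 h at 30 °C | Technique: OD615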
Hits are given with their value; – = inactive; · = no result given. Hits are enriched below; roughly 2.8% of the tested compounds scored in any of these assays.

SMILES | TNAP inh no acc | TNAP inh hi DEA | Yeast growth inh | TNAP act hiacc | RAM network inh | Yeast life ext
O=S(=O)(c1ccccc1)c1cnc(-c2ccccc2)nc1N1CCCCC1 | – | – | · | – | – | ·
Cc1cc(C)cc(OC(=O)C23CCC(C)(C(=O)O2)C3(C)C)c1 (stereo unspecified) | – | – | · | – | – | ·
O=C(CSc1nnc(-c2cccc(S(=O)(=O)N3CCCCC3)c2)o1)c1ccc[nH]1 | – | – | – | – | – | –
CC(C)c1ccc(O)c(NC(=O)c2ncn[nH]2)c1 | – | – | – | – | – | –
CCN(CC)c1ccc(C=C(c2nnnn2-c2ccc(C)cc2)c2nnnn2-c2ccc(C)cc2)cc1 | – | – | – | – | – | –
Cc1nn(C(=O)c2ccco2)c(C)c1Sc1ccc(Br)cc1 | – | – | – | – | 8.8 | –
CCOC(=O)c1c(NC(=O)c2cccs2)sc(C)c1CC | – | – | – | – | 11 | –
C=CCn1cnc2c(c1=O)c1nc3ccccc3nc1n2/N=C/c1cc(OC)c(OC)c(OC)c1 | – | – | 58 | – | – | –
COc1ccc(C(=O)NNC(=S)NC(=O)c2ccco2)cc1 | – | – | – | – | – | 33.4
CC(CC1C(C#N)=C(N)SC(N)=C1C#N)c1ccccc1 (stereo unspecified) | – | – | – | – | – | –
CC(Oc1ccc(Cl)cc1)c1ccnn1S(=O)(=O)c1ccc(Cl)cc1 (stereo unspecified) | – | – | – | – | – | –
O=[N+]([O-])c1ccc(N2CCC(=NOCc3ccc(Cl)cc3)CC2)cc1 | – | – | – | – | 11.3 | –
COc1cccc(C(CC(=O)Nc2cccc3ccccc23)NC(=O)c2ccccc2)c1 (stereo unspecified) | – | – | – | – | 10.1 | –
CCOc1ccc(C(=O)NC(=S)N(Cc2ccccc2)Cc2ccccc2)cc1 | – | – | – | – | 8.6 | –
CCOC(=O)/C(=N\Nc1cccc(C(F)(F)F)c1)N(CCOC)CCOC | – | – | 54 | – | – | –
Cc1c(NC(=O)C(C)N2C(=O)NC3(CCC(C)CC3)C2=O)c(=O)n(-c2ccccc2)n1C (stereo unspecified) | – | – | · | – | – | ·
COc1cccc(C(=O)O/N=C(\N)Cc2ccc(Cl)cc2)c1 | – | – | 100 | – | – | –
Cc1ccc(O)c(N=NC2=C(O)CC(C)(C)CC2=O)c1 | – | – | – | – | – | –
C=CCn1c(=O)/c(=C/c2cc(OC)c(OC)c(OC)c2)s/c1=C(/C#N)c1nc2ccccc2n1C | – | – | – | – | – | –
CCOC(=O)c1ccc(NC(=O)C(C)N2C(=O)c3ccccc3C2=O)cc1 (stereo unspecified) | – | – | – | – | – | 27
CC(=O)Nc1cc2c(cc1NC(=O)Cn1nc(-c3ccc4c(c3)OCCO4)ccc1=O)OCCO2 | – | – | – | – | – | –
COc1ccc(C(C)C)cc1S(=O)(=O)N1CCN(c2ccccc2)CC1 | – | – | · | – | 10.6 | ·
Cc1ccc(S(=O)(=O)N(CC(=O)Nc2ccccc2C(=O)O)c2ccccc2C)cc1 | – | – | · | – | 8.7 | ·
CCOC(=O)CC1=NN(c2ccccc2)C(=O)/C1=C\c1ccc(OC)cc1OC | – | – | – | – | – | 51
CC(C)(C)C1CCc2onc(C(=O)O)c2C1 (stereo unspecified) | – | – | · | – | – | ·
SMILES | TNAP inh no acc | TNAP inh hi DEA | Yeast growth inh | TNAP act hiacc | RAM network inh | Yeast life ext
CCCOc1cccc(-c2nn(-c3ccccc3)cc2/C=C(\C#N)C(=O)NCCCn2ccnc2)c1 | – | – | – | – | – | –
COc1ccc(N2CCN(c3oc(COc4ccccc4Cl)nc3C#N)CC2)cc1 | – | – | – | – | – | –
CCN(c1ccccc1)S(=O)(=O)c1ccc(OCc2c(C)noc2C)cc1 | – | – | – | – | 10.3 | –
CCOC(=O)COc1ccccc1/C=C\[N+](=O)[O-] | – | – | – | – | – | 43.6
COc1ccccc1-c1cc(C(F)(F)F)nc(N2CCN(c3ccc(F)cc3)CC2)n1 | – | – | – | – | – | ·
Cc1ccc(Nc2nnc(SCc3cc(=O)n4cc(C)ccc4n3)s2)cc1 | – | – | – | – | 10.8 | –
Cc1cc(Cl)ccc1N=c1ssnc1Cl | – | – | 63.1 | – | – | –
CCOC(=O)c1sc(NC(=O)CSc2n[nH]c(-c3ccc(Cl)cc3Cl)n2)c(C#N)c1C | 96.4 | – | – | – | – | –
CCOC(=O)c1sc(N2N=C(C)/C(=C\c3ccc(OCC(=O)OC)cc3)C2=O)nc1C | – | – | – | – | – | –
O=C(NCCc1ccccc1)N1c2ccccc2Sc2ccccc21 | – | – | – | – | 9.8 | –
CSCCC(NC(=O)c1ccc(Cl)cc1)C(=O)OCC(=O)Nc1cc(Cl)ccc1C#N (stereo unspecified) | – | – | – | – | 8.7 | –
Cc1ccc(/C=C2/SC(=S)N(CCC(=O)N3CCN(c4ccccc4)CC3)C2=O)cc1 | – | – | – | – | – | –
COC(=O)CC1=NN(c2ccccc2)C(=O)/C1=C\c1ccc(OC)cc1 | – | – | – | – | 9.5 | 53
CCOC(=O)c1c(=O)n(O)c2ccc(C)cc2[n+]1[O-] | – | – | – | – | – | –
O=c1cc(CSc2nnc(COc3ccccc3)n2-c2ccccc2)c2ccccc2[nH]1 | – | – | – | – | – | –
COc1cc(C(=O)Nc2cccc(-c3nc4cc(C)ccc4o3)c2)cc(OC)c1OC | – | – | – | – | 8.7 | –
Cn1c(N)c(S(=O)(=O)c2ccc(Br)cc2)c2nc3ccccc3nc21 | – | – | – | – | 9.7 | –
C=CCNC(=O)c1ccccc1CCc1ccccc1 | – | – | · | – | – | ·
NC1=NC(=Nc2ccc(Cl)cc2)c2ccccc21 | – | – | – | – | – | –
O=C(NC1CCCC1)C1CCCN(S(=O)(=O)c2cccc3cccnc23)C1 (stereo unspecified) | – | – | – | – | 8.7 | –
CN(c1ccc(O)cc1)c1nc(-c2ccccc2)cs1 | – | – | 81.5 | – | – | –
Nc1n[nH]c(=S)n1/N=C1/C(=O)Nc2ccccc21 | – | – | · | – | – | ·
CCOCCCNC(=O)C(NC(=O)c1cnccn1)c1ccc(C)cc1 (stereo unspecified) | – | – | – | – | – | –
CNC(=S)N/N=C(\C)c1ccc(N2CCOCC2)cc1 | – | – | 70 | – | – | –
